Legend:
MCF7 [1] = assay: Cytotoxicity activity against human MCF7 cells expressing p53 mutant by MTT assay; assay type: functional, cell-based
Outline: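 Human mammary carcinoma MCF-7 cells carrying a dominant-negative mutant p53 tumour suppressor gene (MCF-7 mup53). Cytotoxicity was read out by MTT assay, and the value reported is the IC50 in nM.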

MCF7 [2] = assay: Antimitotic activity against human MCF7 cells expressing p53 mutant

Compound | IC50 (MCF7 [1]) | IC50 (MCF7 [2])
CCOC(=O)/C(C)=C/[C@H](C(C)C)N(C)C(=O)[C@@H](NC(=O)[C@@H](NC)C(C)(C)c1ccccc1)C(C)(C)C | 7 nM | 1 nM
CN[C@@H](Cc1ccccc1)C(=O)N[C@H](C(=O)N(C)[C@H](/C=C(\C)C(=O)O)C(C)C)C(C)(C)C | 4000 nM | 5000 nM
CN[C@H](C(=O)N[C@H](C(=O)N[C@H](/C=C(\C)C(=O)O)C(C)C)C(C)(C)C)C(C)(C)c1ccccc1 | 15 nM | 20 nM
CN[C@H](C(=O)N[C@H](C(=O)N(C)[C@H](/C=C(\C)C(=O)O)C(C)C)C(C)(C)C)C(C)(C)C | 6 nM | 6 nM
CN[C@H](C(=O)N[C@H](C(=O)N[C@H](/C=C(\C)C(=O)O)C(C)C)C(C)(C)C)C(C)(C)c1cn(C)c2ccccc12 | 0.25 nM | 0.15 nM
CN[C@H](C(=O)N[C@H](C(=O)N(C)[C@H](C)/C=C(\C)C(=O)O)C(C)(C)C)C(C)(C)c1cn(C)c2ccccc12 | 40 nM | 200 nM
CN[C@H](C(=O)N[C@H](C(=O)N(C)[C@H](/C=C(\C)C(=O)OC)C(C)C)C(C)(C)C)C(C)(C)c1ccccc1 | 3 nM | 2 nM
CN[C@H](C(=O)N[C@H](C(=O)N(C)[C@H](/C=C(\C)C(=O)O)C(C)C)C(C)(C)C)C(C)C | 150 nM | 120 nM
CN[C@H](C(=O)N[C@H](C(=O)N[C@H](/C=C(\C)C(=O)O)C(C)C)C(C)(C)C)C(C)(C)C | 1600 nM | > 10000 nM
CN[C@@H](C(=O)N[C@H](C(=O)N(C)[C@H](/C=C(\C)C(=O)O)C(C)C)C(C)(C)C)C(C)(C)c1ccccc1 | 25 nM | 10 nM
CN[C@H](C(=O)N[C@H](C(=O)N(C)C/C=C(\C)C(=O)O)C(C)(C)C)C(C)(C)c1cn(C)c2ccccc12 | > 10000 nM | > 10000 nM
CN[C@H](C(=O)N[C@H](C(=O)N(C)[C@H](CC(C)C(=O)O)C(C)C)C(C)(C)C)C(C)(C)c1cn(C)c2ccccc12 (stereo not given in full) |  | 2.5 nM
CN[C@H](C(=O)N[C@H](C(=O)N(C)CCCC(=O)O)C(C)(C)C)C(C)(C)c1cn(C)c2ccccc12 | > 1000 nM | > 1000 nM
C/C(=C\[C@H](C(C)C)N(C)C(=O)[C@@H](NC(=O)[C@@H](N)Cc1c[nH]c2ccccc12)C(C)(C)C)C(=O)O | 40 nM | 20 nM
CN[C@H](C(=O)N[C@H](C(=O)N(C)[C@H](/C=C(\C)C(=O)O)C(C)C)C(C)C)C(C)(C)c1cn(C)c2ccccc12 | 0.8 nM | 0.5 nM
CC[C@H](NC(=O)[C@@H](NC)C(C)(C)c1cn(C)c2ccccc12)C(=O)N(C)[C@H](/C=C(\C)C(=O)O)C(C)C | 0.8 nM | 0.5 nM

Compound | IC50 (MCF7 [1]) | IC50 (MCF7 [2])
C/C(=C\[C@H](C(C)C)N(C)C(=O)[C@@H](NC(=O)[C@@H](N)C(C)(C)c1cn(C)c2ccccc12)C(C)(C)C)C(=O)O | 50 nM | 30 nM
CN[C@@H](Cc1cn(C)c2ccccc12)C(=O)N[C@H](C(=O)N(C)C/C=C(\C)C(=O)O)C(C)(C)C | > 10000 nM | > 10000 nM
C/C(=C\[C@H](C(C)C)N(C)C(=O)[C@@H](NC(=O)C(C)(C)C)C(C)(C)C)C(=O)O | > 10000 nM | > 10000 nM
CN[C@H](C(=O)N[C@H](C(=O)N(C)[C@@H](/C=C(\C)C(=O)O)C(C)C)C(C)(C)C)C(C)(C)c1cn(C)c2ccccc12 | 30 nM | 10 nM
CN[C@H](C(=O)N[C@H](C(=O)N(C)[C@@H](C)/C=C(\C)C(=O)O)C(C)(C)C)C(C)(C)c1cn(C)c2ccccc12 | 4 nM | 4 nM
CN[C@@H](Cc1cn(C)c2ccccc12)C(=O)N[C@H](C(=O)N(C)[C@H](/C=C(\C)C(=O)O)C(C)C)C(C)(C)C | 60 nM | 300 nM
CC(=O)N(C)[C@H](C(=O)N[C@H](C(=O)N(C)[C@H](/C=C(\C)C(=O)O)C(C)C)C(C)(C)C)C(C)(C)c1cn(C)c2ccccc12 | 300 nM | 300 nM
CN[C@@H](Cc1cn(C)c2ccccc12)C(=O)N[C@H](C(=O)N(C)C(C)/C=C(\C)C(=O)O)C(C)(C)C (stereo not given in full) | 2500 nM | 1100 nM
C/C(=C\[C@H](C(C)C)N(C)C(=O)[C@@H](NC(=O)[C@H](C(C)(C)c1cn(C)c2ccccc12)[N+](C)(C)C)C(C)(C)C)C(=O)O | > 1000 nM | > 1000 nM
CN[C@H](C(=O)N[C@H](C(=O)N(C)[C@H](/C=C(\C)C(=O)N[C@@H](CCCNC(=N)N)C(=O)O)C(C)C)C(C)(C)C)C(C)(C)c1cn(C)c2ccccc12 [CRIAMIDES A] | 1000 nM | 
CN[C@H](C(=O)N[C@H](C(=O)N(C)[C@H](/C=C(\C)C(=O)OC)C(C)C)C(C)(C)C)C(C)(C)c1cn(C)c2ccccc12 [HEMIASTERLIN METHYL ESTER] | 0.5 nM | 0.5 nM
CN[C@H](C(=O)N[C@H](C(=O)N(C)[C@H](/C=C(\C)C(=O)O)C(C)C)C(C)(C)C)C(C)(C)c1c[nH]c2ccccc12 [HEMIASTERLINS A] | 2 nM | 2 nM
CN[C@H](C(=O)N[C@H](C(=O)N(C)[C@H](/C=C(\C)C(=O)O)C(C)C)C(C)C)C(C)(C)c1c[nH]c2ccccc12 [HEMIASTERLINS B] | 7 nM | 200 nM
CN[C@H](C(=O)N[C@H](C(=O)N(C)[C@H](/C=C(\C)C(=O)O)C(C)C)C(C)(C)C)C(C)(C)c1cn(C)c2ccccc12 [HEMIASTERLIN] | 0.3 nM | 0.3 nM
CN[C@H](C(=O)N[C@H](C(=O)N(C)[C@H](/C=C(\C)C(=O)O)C(C)C)C(C)(C)C)C(C)(C)c1ccccc1 [TALTOBULIN] | 0.08 nM | 0.09 nM
